Most compounds without a hit are left out; they make up all but 2.5% or so of the library.
ABHD5 PLIN5 PPI: ABHD5-PLIN5 interaction inhibitors, primary screen, cell lysate, split luciferase complementation, luminescence | Perilipin-5 (Homo sapiens) + 1-acylglycerol-3-phosphate O-acyltransferase ABHD5 (Homo … | Split G. princeps luciferase complementation, 4 h | inhibition, % at 4 µM | actives 0.78% (n = 360,000) | AID 602281, 2012;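 active means inhibition above the mean inhibition across every tested compound plus 3 SD, cut at about 22% in these data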
Target sequence (Q00G26 whole entry, looked up): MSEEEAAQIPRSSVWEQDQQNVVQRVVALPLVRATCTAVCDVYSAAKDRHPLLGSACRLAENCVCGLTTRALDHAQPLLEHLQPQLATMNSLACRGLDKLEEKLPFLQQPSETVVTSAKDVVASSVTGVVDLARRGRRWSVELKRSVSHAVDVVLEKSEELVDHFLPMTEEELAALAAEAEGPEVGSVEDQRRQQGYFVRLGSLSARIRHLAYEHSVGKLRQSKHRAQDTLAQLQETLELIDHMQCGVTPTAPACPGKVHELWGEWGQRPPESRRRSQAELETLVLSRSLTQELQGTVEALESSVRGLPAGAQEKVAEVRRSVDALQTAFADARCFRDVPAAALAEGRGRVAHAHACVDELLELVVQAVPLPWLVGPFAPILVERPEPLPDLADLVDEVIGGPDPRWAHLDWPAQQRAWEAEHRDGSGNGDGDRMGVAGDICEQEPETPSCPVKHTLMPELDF
Target sequence (Q8WTS1 whole entry, looked up): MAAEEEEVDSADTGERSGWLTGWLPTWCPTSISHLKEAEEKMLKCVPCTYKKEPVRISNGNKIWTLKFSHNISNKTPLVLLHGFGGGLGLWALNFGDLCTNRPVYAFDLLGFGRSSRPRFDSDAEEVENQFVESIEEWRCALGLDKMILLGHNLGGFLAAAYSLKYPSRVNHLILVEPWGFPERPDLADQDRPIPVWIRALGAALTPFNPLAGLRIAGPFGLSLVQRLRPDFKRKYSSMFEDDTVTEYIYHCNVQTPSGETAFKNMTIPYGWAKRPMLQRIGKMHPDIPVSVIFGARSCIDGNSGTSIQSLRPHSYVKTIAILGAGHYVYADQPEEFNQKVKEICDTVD
GRK2 inh: compounds blocking aptamer binding on GRK2 – biochemical, human GRK2, bead flow cytometry, HTS, primary screen | FAM-aptamer displacement from GRK2 | actives 0.59% (n = 330,000) | AID 488847, 2010 | inhibition of aptamer binding, % at 10 µM;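 active means inhibition of aptamer binding above 40%, roughly 3 SD of noise, on plates passing a quality check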;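 further: median bead fluorescence of bound FAM aptamer so fluorescent compounds give negative values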
SENP1 FRET inh: human SENP1 catalytic domain inhibitors, primary screen, biochemical, FRET, uHTS | inhibition, % at 10 µM | Sentrin-specific protease 1 (Homo sapiens), Q9P0U3 | AID 624204, 2012 | actives 0.21% (n = 360,000) | recombinant SENP1 catalytic domain, CyPet-SUMO1-YPet FRET cleavage;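 active means inhibition at least 30% at 10 µM, raw YFP signal under a set limit, fluorescence ratio 0.5 to 1.5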
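Material – human SENP1 catalytic domain · Input – SENP1 enzyme, 20 pM final · Compound dosing – single concentration of 10 µM compound, 0.5% DMSO final · Timing – enzyme reaction for 50 min at room temperature, dark · Measured by – FRET fluorescence in CFP and YFP emission channels · Control set – no-enzyme wells low, DMSO-plus-enzyme wells high control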
B2AR ag: beta2AR agonists driving receptor internalization, primary screen, cell-based, FAP fluorogen, flow cytometry; actives 0.43% (n = 340,000); AID 504454, 2011; response, % (concentration not given with the values); Am2.2-beta2AR cells; Beta-2 adrenergic receptor (Homo sapiens), P07550;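 active means response above a set limit, near 3 SD of response in nonfluorescent compounds, cut at about 42% in these data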
NadD block: inhibitors of S. aureus NadD, primary screen, biochemical, colorimetric, uHTS | inhibition, % at 20 µM | purified NadD enzyme, colorimetric absorbance read-out | Nicotinate-nucleotide adenylyltransferase NadD (Staphylococcus aureus N315) | actives 0.78% (n = 360,000); in the data active means inhibition above about 26%
SENP1 conf: human SENP1 catalytic domain inhibitors, confirmation, biochemical, FRET endpoint, single concentration; shares compounds with SENP1 FRET inh; recombinant SENP1, CyPet-SUMO1-YPet FRET cleavage; inhibition, % at 10 µM; actives 34% (n = 520); in the data active means inhibition mostly above about 35%, no sharp cut-off; inactive means mostly below about 32%
SENP1 kinetic: human SENP1 catalytic domain inhibitors, confirmation, biochemical, kinetic FRET, single concentration | shares compounds with SENP1 FRET inh | recombinant SENP1, CyPet-SUMO1-YPet FRET kinetic cleavage | inhibition, % at 10 µM | actives 26% (n = 520); in the data active means inhibition mostly above about 32%, no sharp cut-off; inactive means mostly below about 29%
Large screens that a line does not name were inactive (follow-up assays come after a bar, where shown).

COc1cccc(-c2cc(C(=O)NCC3CCCO3)c3cc(C)cc(C)c3n2)c1 (stereo not drawn)	none
CC(=O)Oc1ccc(/C=C/c2nc3ccccc3c(=O)o2)cc1	SENP1 FRET inh 52 | SENP1 conf inactive | SENP1 kinetic inactive
CC[C@H](C)[C@H]1CNC(=O)C(=O)N1CC1CCN(CCCc2ccc(OC)c(OC)c2)CC1	none (no result: GRK2 inh)
C=CCNc1nc(-c2ccc([N+](=O)[O-])cc2)cs1	SENP1 FRET inh 50 | SENP1 conf inactive | SENP1 kinetic inactive
CSc1c(C#N)c(N)nc2sc(C(=O)c3ccccc3)c(N)c12	SENP1 FRET inh 65 | SENP1 conf 57 | SENP1 kinetic 40
N#C/C(=C/C1=C(N2CCOCC2)C(=C/c2cccc([N+](=O)[O-])c2)/CC1)C(=O)Nc1ccccc1F	SENP1 FRET inh 73 (no result: GRK2 inh) | SENP1 conf inactive | SENP1 kinetic inactive
COc1ccc2c(C)cc(SCC(=O)N3CCOCC3)nc2c1	SENP1 FRET inh 67 | SENP1 conf 50 | SENP1 kinetic 36
CC1CCCCC1NC(=O)COC(=O)CNC(=O)c1cccc(F)c1 (stereo not drawn)	none
COCCN(Cc1ccc(F)cc1)C(=O)c1cc2ccccc2oc1=O	none
N#C/C(=C\c1cc2ccccc2nc1N1CCCCC1)C(N)=O	SENP1 FRET inh 43 | SENP1 conf 36 | SENP1 kinetic inactive
CN(C)c1nc(-c2ccc([N+](=O)[O-])cc2)cs1	SENP1 FRET inh 46 | SENP1 conf inactive | SENP1 kinetic inactive
O=C(NCCN1C(=O)S/C(=C\c2ccc(Cl)cc2Cl)C1=O)C1=COCCO1	none
COc1cccc(OC)c1C(=O)OCC(=O)NCCNC(=O)COC(=O)c1c(OC)cccc1OC	none (no result: GRK2 inh, B2AR ag)
COc1cc(/C=N/n2c(SC)nnc(C(C)(C)C)c2=O)ccc1O	SENP1 FRET inh 52 | SENP1 conf inactive | SENP1 kinetic inactive
O=C(Nc1cccc(O)c1)C(=O)Nc1ccccn1	none
COc1ccc2c(-c3ccccc3)cc(SCC(N)=O)nc2c1	SENP1 FRET inh 30 | SENP1 conf inactive | SENP1 kinetic inactive
COc1ccc(C(=O)/C=C/Nc2c(C)n(C)n(-c3ccccc3)c2=O)cc1OC	SENP1 FRET inh 31 | SENP1 conf inactive | SENP1 kinetic inactive
CCOc1ccc(N2CSC3=C(C#N)C(c4ccco4)CC(=O)N3C2)cc1 (stereo not drawn)	none
CCOc1ccc(NS(=O)(=O)c2ccc(C(=O)NCC(c3ccco3)N3CCCC3)cc2)cc1 (stereo not drawn)	none
Cn1c(-c2c(N)n(-c3ccccc3)c3nc4ccccc4nc23)nc2ccccc21	none
CCSC1=N/C(=C\C=C2/Oc3ccccc3N2CC)C(=O)S1	SENP1 FRET inh 43 | SENP1 conf inactive | SENP1 kinetic inactive
CS(=O)(=O)c1nc(-c2ccc(Br)cc2)cc(-c2ccccc2)c1C#N	none
COc1ccc(CC(C)CC(=O)Nc2ccc(OC)cc2)cc1 (stereo not drawn)	none
COc1cccc(N=Cc2ccc(O)cc2O)c1	SENP1 FRET inh 36 | SENP1 conf inactive | SENP1 kinetic inactive
CCN(CC)C(=O)c1cccc(-c2csc(C(NC(C)=O)c3ccc(F)c(F)c3)n2)c1 (stereo not drawn)	none (no result: GRK2 inh, B2AR ag)
Cc1ccc(C)c(NC(=O)CCN2C(=O)c3ccccc3C2=O)c1	none
